Measurements: ChEMBL document CHEMBL1140424, “Charge dependence of cellular uptake and selective antitumor activity of porphyrazines” (J Med Chem, 2005)

Assays:
A549 [1] = experiment: Colocalization experiment with mitotracker green in A549 cells at 100 uM for 24 hrs by false-white two-photon confocal microscopy; conditions: human, a549, 24 h
A549 [2] = experiment: Cellular uptake in A549 cells using false-white single-photon confocal microscopy; type: ADME, cell-based; conditions: human
Summary of the method: (§1)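 Cells on glass coverslips grown at 37 °C, 5% CO2 to 60–80% confluence, then treated with pz (50, 25, 12.5, 6.2, 3.1 µM; DMSO stock) in the dark for 24 h. Washed twice with PBS and imaged live in PBS at room temperature. Single-photon excitation at 488 nm, long-pass 505-nm emission filter. Gain set to remove autofluorescence in DMSO-treated controls.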

A549 [3] = experiment: Cellular uptake in A549 cells using false-white single-photon confocal microscopy at 3.1 uM; type: ADME, cell-based; conditions: human, a549, 3.1 µM
Summary of the method: as §1

WI-38 VA13 [4] = experiment: Cytotoxicity against human fibroblast-like cell line of embryonic origin WI-38 VA13 at 12.5 to 100 uM by MTT assay; type: functional, cell-based
Summary of the method: (§2)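 Cells were grown to 70% confluence and treated in the dark with pz (12.5, 25, 50, 100 µM) or DMSO vehicle for 72 h. MTT (200 µg) was added for 5 h at 37 °C, solubilised in DMSO, and absorbance read at 540 nm. Viability is relative to DMSO control. Four plates per experiment, at least three experiments, normalised and averaged (≥12 values per condition).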

A549 [5] = experiment: Decrease in viability of A549 cells at 50 uM for 72 hrs; type: cell-based; conditions: human, a549, 72 h
Summary of the method: as §2

A549 [6] = experiment: Colocalization experiment with LysoTracker green in A549 cells at 100 uM for 24 hrs by false-white two-photon confocal microscopy; conditions: human, a549, 24 h
A549 [7] = experiment: Cytotoxicity against A549 tumor cells at 12.5 to 100 uM by MTT assay; type: functional, cell-based; conditions: Homo sapiens
Summary of the method: as §2

WI-38 VA13 [8] = experiment: Decrease in viability of WI-38 VA13 cells at 50 uM for 72 hrs; type: cell-based; conditions: human, wi-38 va13, 72 h
Summary of the method: as §2

A549 [9] = experiment: Decrease in viability of A549 cells at 100 uM for 72 hrs; type: cell-based; conditions: human, a549, 72 h
Summary of the method: as §2

A549 [10] = experiment: Percentage increase in growth of A549 tumor cells at 12.5 uM for 72 hrs; type: cell-based; conditions: human, a549, 72 h
Summary of the method: as §2

WI-38 VA13 [11] = experiment: Percentage growth of WI-38 VA13 cells at 25 uM for 72 hrs; type: cell-based; conditions: human, wi-38 va13, 72 h
Summary of the method: as §2

WI-38 VA13 [12] = experiment: Percentage increase in growth of WI-38 VA13 cells at 12.5 uM for 72 hrs; type: cell-based; conditions: human, wi-38 va13, 72 h
Summary of the method: as §2

A549 [13] = experiment: Decrease in viability of A549 cells at 25 uM for 72 hrs; type: cell-based; conditions: human, a549, 72 h
Summary of the method: as §2

WI-38 VA13 [14] = experiment: Decrease in viability of WI-38 VA13 cells at 100 uM for 72 hrs; type: cell-based; conditions: human, wi-38 va13, 72 h
Summary of the method: as §2

Activity (A549 [1])	Activity (A549 [2])	Activity (A549 [3])	Activity (A549 [6])	Activity (A549 [10]) [%]	Activity (WI-38 VA13 [11]) [%]	Activity (WI-38 VA13 [12]) [%]	Structure (SMILES)	Activity (WI-38 VA13 [4])	Activity (A549 [5]) [%]	Activity (A549 [7])	Activity (WI-38 VA13 [8]) [%]	Activity (A549 [9]) [%]	Activity (A549 [13]) [%]	Activity (WI-38 VA13 [14]) [%]
Active	Active	Active	Not Active				CC(C)Oc1ccc(OC(C)C)c2c1-c1nc3nc(nc4[nH]c(nc5[nH]c(nc-2n1)c(SCCOCCOCCO)c5SCCOCCOCCO)c1c(OC(C)C)ccc(OC(C)C)c41)C(SCCOCCOCCO)=C3SCCOCCOCCO	Toxic	40	Toxic				
				10	10	10	CC(C)Oc1ccc(OC(C)C)c2c1-c1nc3nc([nH]c4nc(nc5[nH]c(nc-2n1)c(SCCCC(=O)O)c5SCCCC(=O)O)-c1c(OC(C)C)ccc(OC(C)C)c1-4)C(SCCCC(=O)O)=C3SCCCC(=O)O		80		10	80	40	
							CC(C)Oc1ccc(OC(C)C)c2c1-c1nc3nc([nH]c4nc(nc5[nH]c(nc-2n1)c(SCCOCC[n+]1ccccc1)c5SCCOCC[n+]1ccccc1)-c1c(OC(C)C)ccc(OC(C)C)c1-4)C(SCCOCC[n+]1ccccc1)=C3SCCOCC[n+]1ccccc1	Toxic	10	Toxic	20	70		70
